Experimental data: ChEMBL document CHEMBL4014306, “Pyrazolopyrimidines as Potent Stimulators for Transient Receptor Potential Canonical 3/6/7 Channels” (J Med Chem, 2017)
Activity calls are given as the source filed them. The calls are words filed in the database; no cut-off is given here.

Tests used:
Format in all cases: cell-based
[1] = molecular target: T1, Short transient receptor potential channel 3 (Rattus norvegicus) (UniProt Q9JMI9); experiment: Agonist activity at TRPC3 in rat primary glomerular mesangial cells assessed as increase in intracellular calcium level at 1 uM by Fluo4-AM dye-based fluorescence assay
T1 sequence (whole entry): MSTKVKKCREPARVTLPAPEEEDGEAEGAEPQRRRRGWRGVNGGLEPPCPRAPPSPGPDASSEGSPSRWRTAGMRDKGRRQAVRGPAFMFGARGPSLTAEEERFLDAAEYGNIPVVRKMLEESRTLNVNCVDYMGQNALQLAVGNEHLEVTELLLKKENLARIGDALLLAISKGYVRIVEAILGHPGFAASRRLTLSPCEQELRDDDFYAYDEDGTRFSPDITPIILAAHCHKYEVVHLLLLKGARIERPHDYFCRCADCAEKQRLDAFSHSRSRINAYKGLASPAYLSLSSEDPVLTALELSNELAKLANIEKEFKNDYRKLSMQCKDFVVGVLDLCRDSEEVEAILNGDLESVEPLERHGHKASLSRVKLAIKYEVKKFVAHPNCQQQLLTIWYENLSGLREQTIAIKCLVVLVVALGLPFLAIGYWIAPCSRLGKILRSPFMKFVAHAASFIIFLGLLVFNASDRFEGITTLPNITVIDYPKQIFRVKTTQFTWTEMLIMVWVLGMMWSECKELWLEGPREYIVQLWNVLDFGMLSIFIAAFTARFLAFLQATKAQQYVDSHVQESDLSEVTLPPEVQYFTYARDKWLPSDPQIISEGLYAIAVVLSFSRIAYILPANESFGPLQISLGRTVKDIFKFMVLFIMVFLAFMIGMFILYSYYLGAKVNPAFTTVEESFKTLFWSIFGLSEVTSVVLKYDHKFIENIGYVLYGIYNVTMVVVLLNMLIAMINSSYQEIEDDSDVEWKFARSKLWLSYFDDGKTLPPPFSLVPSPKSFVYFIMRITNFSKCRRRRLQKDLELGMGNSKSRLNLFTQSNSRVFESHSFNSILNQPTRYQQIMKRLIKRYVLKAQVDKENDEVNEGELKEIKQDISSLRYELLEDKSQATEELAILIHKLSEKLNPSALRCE
Summary of the method: (§1)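 Rat glomerular mesangial cells, isolated by graded sieving from male Sprague–Dawley rats, collagenase-digested, cultured in RPMI 1640 with 17% FBS. Grown overnight on coverslips, then loaded with 10 μM Fluo4-AM and 0.02% pluronic F-127 for 1 h at 37 °C in 1 mM Ca2+ saline, pH 7.4. Compound at 1 μM. Confocal imaging, ex 488/em 515 nm, read as F/F0. For the 2-APB condition, 30 μM 2-APB for 2 min beforehand and kept during compound application.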

Rattus norvegicus = organism: Rattus norvegicus; experiment: Agonist activity at TRPC6 in rat primary glomerular mesangial cells assessed as increase in intracellular calcium level at 1 uM in presence of TRPC inhibitor […] by Fluo4-AM dye-based fluorescence assay; summary of the method: as §1
[2] = molecular target: Transient receptor potential cation channel subfamily A member 1 (Homo sapiens) (UniProt O75762); experiment: Inhibition of human TRPA1 expressed in HEK293 cells assessed as decrease in flufenamic acid-evoked increase in intracellular calcium level at 22 uM preincubated for 2 mins followed by flufenamic acid addition measured for 2.5 mins by Fluo8-AM dye-based fluorescence assay relative to control
Chain of Transient receptor potential cation channel subfamily A member 1 (Homo sapiens) (O75762 whole entry): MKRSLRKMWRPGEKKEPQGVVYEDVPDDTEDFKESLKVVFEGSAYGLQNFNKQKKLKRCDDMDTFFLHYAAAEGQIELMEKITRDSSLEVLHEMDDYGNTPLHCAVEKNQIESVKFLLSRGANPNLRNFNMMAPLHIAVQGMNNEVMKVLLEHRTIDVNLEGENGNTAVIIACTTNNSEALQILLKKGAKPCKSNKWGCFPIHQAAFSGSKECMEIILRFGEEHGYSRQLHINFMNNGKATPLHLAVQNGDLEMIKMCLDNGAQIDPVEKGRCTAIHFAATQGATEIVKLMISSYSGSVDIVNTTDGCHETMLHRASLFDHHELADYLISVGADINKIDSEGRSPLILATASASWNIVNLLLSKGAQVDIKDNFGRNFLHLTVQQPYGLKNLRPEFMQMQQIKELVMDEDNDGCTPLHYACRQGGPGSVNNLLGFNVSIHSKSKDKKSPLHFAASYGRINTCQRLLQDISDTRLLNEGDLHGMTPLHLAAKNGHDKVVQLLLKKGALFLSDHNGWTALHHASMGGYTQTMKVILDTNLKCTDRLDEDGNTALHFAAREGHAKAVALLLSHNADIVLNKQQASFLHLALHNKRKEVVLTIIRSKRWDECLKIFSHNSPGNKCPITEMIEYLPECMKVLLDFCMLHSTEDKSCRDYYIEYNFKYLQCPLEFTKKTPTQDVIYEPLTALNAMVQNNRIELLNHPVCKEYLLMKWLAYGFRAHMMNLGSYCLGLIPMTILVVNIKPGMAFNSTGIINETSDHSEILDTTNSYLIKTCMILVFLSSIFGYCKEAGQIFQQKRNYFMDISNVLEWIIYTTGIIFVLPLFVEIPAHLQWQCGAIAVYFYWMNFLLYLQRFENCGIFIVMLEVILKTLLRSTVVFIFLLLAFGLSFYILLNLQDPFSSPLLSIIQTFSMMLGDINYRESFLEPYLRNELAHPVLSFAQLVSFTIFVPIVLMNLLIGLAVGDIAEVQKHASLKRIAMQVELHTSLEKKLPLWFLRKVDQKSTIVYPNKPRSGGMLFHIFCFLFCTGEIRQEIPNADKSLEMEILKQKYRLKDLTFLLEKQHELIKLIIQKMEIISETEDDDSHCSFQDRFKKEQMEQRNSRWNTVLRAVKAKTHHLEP
Summary of the method: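 Same TRP panel as for the stimulation tests, with FMP dye for TRPC4 and M5 and Fluo8-AM for TRPA1, V1 and M8. Compound applied for 2 min before the channel agonist (TRPC4: 1 μM DAMGO). Inhibition of the agonist response measured on a FlexStation at 32 °C.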

[3] = molecular target: T2, Short transient receptor potential channel 6 (Mus musculus, UniProt Q61143); experiment: (§2) Agonist activity at mouse TRPC6 expressed in HEK293 cells co-expressing Gq11-PLCbeta fused M5 receptor assessed as induction of membrane potential depolarization measured for 2.5 mins by FLIPR assay
T2 sequence (Q61143 whole entry): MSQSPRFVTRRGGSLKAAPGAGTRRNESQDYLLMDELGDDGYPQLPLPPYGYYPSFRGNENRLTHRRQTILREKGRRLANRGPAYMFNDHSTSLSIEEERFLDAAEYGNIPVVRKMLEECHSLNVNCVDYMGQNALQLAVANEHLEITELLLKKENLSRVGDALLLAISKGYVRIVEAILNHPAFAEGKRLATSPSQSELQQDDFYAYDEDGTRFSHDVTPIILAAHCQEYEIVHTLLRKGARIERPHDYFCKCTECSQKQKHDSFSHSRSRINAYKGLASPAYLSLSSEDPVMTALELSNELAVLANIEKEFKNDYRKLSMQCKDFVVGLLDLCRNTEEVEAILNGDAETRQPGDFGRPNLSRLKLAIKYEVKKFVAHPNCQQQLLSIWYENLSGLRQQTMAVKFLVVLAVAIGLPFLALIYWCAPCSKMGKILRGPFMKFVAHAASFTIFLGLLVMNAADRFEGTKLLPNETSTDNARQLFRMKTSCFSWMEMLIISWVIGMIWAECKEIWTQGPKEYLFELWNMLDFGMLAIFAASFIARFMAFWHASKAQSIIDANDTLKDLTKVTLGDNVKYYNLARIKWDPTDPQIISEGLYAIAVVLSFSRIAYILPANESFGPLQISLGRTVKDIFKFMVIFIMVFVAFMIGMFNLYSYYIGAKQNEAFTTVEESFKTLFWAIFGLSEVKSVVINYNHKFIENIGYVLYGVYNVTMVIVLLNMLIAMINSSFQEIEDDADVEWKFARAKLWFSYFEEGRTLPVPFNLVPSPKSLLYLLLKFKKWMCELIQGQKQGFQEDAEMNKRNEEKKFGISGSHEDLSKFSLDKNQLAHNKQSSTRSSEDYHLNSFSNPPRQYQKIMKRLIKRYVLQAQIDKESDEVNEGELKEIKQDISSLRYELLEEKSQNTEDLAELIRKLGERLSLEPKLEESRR
Summary of the method: (§3)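 Mouse TRPC6/M5 stable HEK293 cells loaded with FLIPR membrane potential dye in extracellular solution containing 2 mM CaCl2, pH 7.4. Varying compound concentrations are applied, with 1 μM carbachol as reference, and read on a microplate reader at 32 °C. The increase in fluorescence (ΔF/F0) indicates depolarization. The concentration–response curve gives EC50, n = 6.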

[4] = molecular target: T3, Short transient receptor potential channel 6 (Mus musculus) (UniProt Q61143); experiment: as §2; summary of the method: as §3
T3 sequence (whole entry): T2 sequence (Q61143 whole entry)

HEK293 = experiment: Induction of intracellular calcium level in HEK293 cells at 30 uM measured for 2.5 mins by Fluo-4-AM dye based FLIPR assay; conditions: human, hek293, 2.5 min

Cc1nn2c(O)cc(C3CCN(C(=O)OCc4ccccc4)CC3)nc2c1-c1ccc(F)cc1
Activity [1]: Active | Activity (Rattus norvegicus): inactive

CCOC(=O)N1CCC(c2cc(O)n3nc(C)c(-c4ccc(C(F)(F)F)cc4)c3n2)CC1
inhibition [2]: < 20%

CCOC(=O)N1CCC(c2cc(O)n3nc(C)c(-c4ccc(F)cc4)c3n2)CC1
EC50 [3]: 1.4 µM | Activity [4]: Dose-dependent effect | Activity (HEK293): Non-Toxic
